Data on 32 compounds can be found in ChEMBL document CHEMBL4028886 (J Med Chem, 2017).

Active and inactive are the calls of the source. The calls are words filed in the database; no cut-off is given here.

What is called IC50 is the concentration at which inhibition is half-maximal.

Format in all cases: cell-based
The target in assay [1] is T1, Sodium-dependent dopamine transporter (Homo sapiens, UniProt Q01959). Nature of the assay: Inhibition of re-uptake of [3H]-dopamine at human DAT expressed in HEK293 cells preincubated for 5 mins followed by [3H]-dopamine addition measured after 1 min by liquid scintillation counting. In a few lines: (§1)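 HEK293 cells stably expressing human DAT or NET, seeded on PDL-coated plates 24 h before. Preincubated 5 min in Krebs–HEPES buffer pH 7.3 with compound at 0.001 μM to 1 mM (DMSO stock diluted in buffer). Substrate then added: 0.2 μM [3H]dopamine for DAT, 1 min; 0.05 μM [3H]MPP+ for NET, 3 min. Room temperature. Uptake stopped with ice-cold buffer. Cells lysed in 1% SDS and counted by scintillation. Unspecific uptake defined with 10 μM mazindol. IC50 by nonlinear regression.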

In assay [2] the target is Sodium-dependent noradrenaline transporter (Homo sapiens, UniProt P23975). The assay can be described thus: Inhibition of re-uptake of [3H]MPP+ at human NET expressed in HEK293 cells preincubated for 5 mins followed by […] addition measured after 3 min by liquid scintillation counting. In a few lines:
as §1

The target of assay [3] is Sodium-dependent serotonin transporter (Homo sapiens, UniProt P31645). The assay can be described thus: Inhibition of re-uptake of [3H]-5-HT at human SERT expressed in HEK293 cells preincubated for 5 mins followed by [3H]-dopamine addition measured after 1 min by liquid scintillation counting.
In assay [4] the target is T1, Sodium-dependent dopamine transporter. The assay can be described thus: Displacement of [3H]WIN 35,428 from human DAT expressed in HEK293 cells at 2 and 4 uM after 30 mins in presence of increasing concentration of cocaine by liquid scintillation counting. In outline: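 Intact HEK-DAT cells on PDL-coated plates, in binding buffer (HEPES, NaCl, KCl, CaCl2, MgCl2, 10 μM ZnCl2, glucose, pH 7,3). Incubated with ~10 nM [3H]WIN 35,428, fixed concentrations of test compound and cocaine 0.001–1 μM, 30 min at 25 °C. Nonspecific binding defined with 30 μM mazindol. Cells lysed in 1% SDS and counted by scintillation. Reciprocal of bound (fmol) plotted against cocaine concentration as Dixon plot. Three experiments in triplicate, mean ± SD.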

Sodium-dependent noradrenaline transporter, sequence (P23975 whole entry): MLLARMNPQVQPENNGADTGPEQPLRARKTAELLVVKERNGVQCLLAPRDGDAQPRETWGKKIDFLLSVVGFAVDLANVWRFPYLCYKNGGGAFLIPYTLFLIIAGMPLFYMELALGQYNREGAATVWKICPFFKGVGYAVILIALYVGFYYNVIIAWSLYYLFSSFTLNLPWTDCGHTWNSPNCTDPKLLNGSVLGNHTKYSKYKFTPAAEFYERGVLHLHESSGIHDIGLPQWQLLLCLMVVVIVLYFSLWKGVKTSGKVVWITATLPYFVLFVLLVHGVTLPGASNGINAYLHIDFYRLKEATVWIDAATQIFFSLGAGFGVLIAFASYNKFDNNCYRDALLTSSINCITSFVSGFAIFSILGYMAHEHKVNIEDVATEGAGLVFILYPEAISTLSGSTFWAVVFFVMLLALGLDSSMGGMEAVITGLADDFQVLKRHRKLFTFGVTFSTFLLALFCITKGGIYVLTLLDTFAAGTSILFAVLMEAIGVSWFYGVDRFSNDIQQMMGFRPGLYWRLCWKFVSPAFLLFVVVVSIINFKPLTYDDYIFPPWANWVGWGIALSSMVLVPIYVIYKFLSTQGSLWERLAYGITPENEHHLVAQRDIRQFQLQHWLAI
Sodium-dependent serotonin transporter, sequence (P31645 whole entry): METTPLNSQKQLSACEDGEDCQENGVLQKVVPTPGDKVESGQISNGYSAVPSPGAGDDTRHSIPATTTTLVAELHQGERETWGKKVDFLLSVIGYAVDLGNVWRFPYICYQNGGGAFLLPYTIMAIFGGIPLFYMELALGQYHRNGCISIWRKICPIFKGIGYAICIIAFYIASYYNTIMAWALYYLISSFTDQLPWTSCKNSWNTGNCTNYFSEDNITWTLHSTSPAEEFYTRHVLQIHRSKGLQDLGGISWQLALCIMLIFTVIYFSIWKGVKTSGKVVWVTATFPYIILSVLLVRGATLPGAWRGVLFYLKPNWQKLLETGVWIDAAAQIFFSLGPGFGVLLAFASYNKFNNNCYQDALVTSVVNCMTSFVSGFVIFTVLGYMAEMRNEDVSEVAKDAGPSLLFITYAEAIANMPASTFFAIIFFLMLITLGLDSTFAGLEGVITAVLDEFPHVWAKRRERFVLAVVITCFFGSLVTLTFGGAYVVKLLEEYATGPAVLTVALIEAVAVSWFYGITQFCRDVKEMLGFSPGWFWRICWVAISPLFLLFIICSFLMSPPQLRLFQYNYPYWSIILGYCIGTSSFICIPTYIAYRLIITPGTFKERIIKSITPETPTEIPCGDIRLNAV
T1 sequence (Q01959 whole entry): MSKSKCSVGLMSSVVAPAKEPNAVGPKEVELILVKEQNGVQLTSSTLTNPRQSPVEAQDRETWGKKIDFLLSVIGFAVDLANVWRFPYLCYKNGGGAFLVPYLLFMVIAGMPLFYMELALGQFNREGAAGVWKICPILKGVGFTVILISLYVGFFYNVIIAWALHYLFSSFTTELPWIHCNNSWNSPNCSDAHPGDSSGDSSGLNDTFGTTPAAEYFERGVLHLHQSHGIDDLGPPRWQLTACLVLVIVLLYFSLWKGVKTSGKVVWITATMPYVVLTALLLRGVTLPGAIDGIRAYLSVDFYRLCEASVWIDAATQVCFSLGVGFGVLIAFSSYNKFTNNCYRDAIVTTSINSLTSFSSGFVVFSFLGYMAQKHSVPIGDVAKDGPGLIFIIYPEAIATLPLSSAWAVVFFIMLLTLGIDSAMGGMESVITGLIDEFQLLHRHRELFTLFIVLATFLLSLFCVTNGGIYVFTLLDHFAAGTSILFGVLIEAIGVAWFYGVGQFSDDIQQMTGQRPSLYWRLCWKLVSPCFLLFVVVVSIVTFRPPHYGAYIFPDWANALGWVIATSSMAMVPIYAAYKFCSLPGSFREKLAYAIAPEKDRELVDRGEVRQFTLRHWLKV

As to `[O-][S+](Cc1cccs1)C(c1ccccc1)c1ccc(Br)cc1` (stereo in doubt; 11h), the IC50 in assay [1] (read-out: IC50) is 2.4 µM.
`Cc1noc(C[S+]([O-])C(c2ccccc2)c2ccccc2)n1` (stereo unspecified): the IC50 entry in assay [2] (hek293) is “Not Active”; in assay [3] (hek293), “Not Active”; in assay [1] (read-out: IC50), 56.7 µM.
In the case of `[O-][S@+](Cc1cccs1)[C@H](c1ccccc1)c1ccc(Br)cc1`, the IC50 entry is “Not Active” in assay [2] (hek293), “Not Active” in assay [3] (hek293) and 1.5 µM in assay [1] (read-out: IC50).
`[O-][S+](Cc1ccsc1Br)C(c1ccccc1)c1ccccc1` (stereo unspecified): the half-maximal inhibitory concentration (IC50) in assay [2] (read-out: IC50) came to 144 µM; in assay [3] (read-out: IC50) it was 59.6 µM; in assay [1] (read-out: IC50), 29.3 µM.
In the case of `Cc1scc(C[S+]([O-])C(c2ccccc2)c2ccccc2)c1C` (stereo unspecified), the concentration for half-maximal inhibition (IC50) entry in assay [2] (hek293) was “Not Active”; in assay [3] (hek293) it was “Not Active”; in assay [1] (read-out: IC50) it was 284 µM.
With `CC(C)c1nnsc1C[S+]([O-])C(c1ccccc1)c1ccccc1` (stereo unspecified), the IC50 in assay [2] (read-out: IC50) is 30 µM; in assay [3] (hek293), “Not Active”; in assay [1] (read-out: IC50), 69.1 µM.
For the compound `O=c1[nH]nc(C[S+]([O-])C(c2ccccc2)c2ccccc2)s1` (stereo unspecified), the half-maximal inhibitory concentration (IC50) in assay [2] (read-out: IC50) was 85.7 µM; in assay [3] (hek293) it was “Not Active”; in assay [1] (read-out: IC50) it was 38.1 µM.
Regarding `[O-][S+](Cc1cc(C2CC2)on1)C(c1ccccc1)c1ccccc1` (stereo unspecified), the IC50 result in assay [2] (hek293) is “Not Active”; in assay [3] (hek293), “Not Active”; in assay [1] (read-out: IC50), 38.6 µM.
Turning to `[O-][S+](Cc1csc(Br)c1)C(c1ccccc1)c1ccccc1` (stereo unspecified), the figures for the IC50 in assay [2] (read-out: IC50), in assay [3] (read-out: IC50) and in assay [1] (read-out: IC50) were 67.2 µM, 44.7 µM and 16.6 µM, respectively.
Take `COc1ccnc(C[S+]([O-])C(c2ccccc2)c2ccccc2)c1OC` (stereo unspecified): the IC50 result in assay [2] (hek293), in assay [3] (hek293) and in assay [1] (hek293) was “Not Active” throughout.
Take `[O-][S+](Cc1cccs1)C(c1ccc(Cl)cc1)c1ccc(Cl)cc1` (stereo unspecified): the figures for the IC50 result in assay [2] (hek293), in assay [3] (hek293) and in assay [1] (read-out: IC50) were “Not Active”, “Not Active” and 7.2 µM, respectively.
Turning to `Cc1ccc(C(c2ccccc2)[S+]([O-])Cc2cccs2)cc1` (stereo unspecified), the IC50 came out at 152 µM in assay [2] (read-out: IC50), 118 µM in assay [3] (read-out: IC50) and 2 µM in assay [1] (read-out: IC50).
Consider `[O-][S+](Cc1nc(C(F)(F)F)no1)C(c1ccccc1)c1ccccc1` (stereo unspecified), for which the figures for the IC50 in assay [2] (read-out: IC50), in assay [3] (read-out: IC50) and in assay [1] (read-out: IC50) were 71 µM, 209 µM and 43.7 µM, respectively.
As to `Cc1ccc(C(c2ccc(C)cc2)[S+]([O-])Cc2cccs2)cc1` (stereo unspecified), the IC50 entry was “Not Active” in assay [2] (hek293), “Not Active” in assay [3] (hek293) and 5.8 µM in assay [1] (read-out: IC50).
As to `[O-][S+](Cc1cc(Br)cs1)C(c1ccccc1)c1ccccc1` (stereo unspecified), the IC50 entry is “Not Active” in assay [2] (hek293), 70.9 µM in assay [3] (read-out: IC50) and 13.7 µM in assay [1] (read-out: IC50).
Turning to `[O-][S+](Cc1ccc(Cl)s1)C(c1ccccc1)c1ccccc1` (stereo unspecified), the IC50 in assay [2] (read-out: IC50) was found to be 68.4 µM; in assay [3] (read-out: IC50), 57.2 µM; in assay [1] (read-out: IC50), 12.8 µM.
Turning to `[O-][S+](Cc1cccs1)C(c1ccccc1)c1ccc(Br)cc1` (stereo in doubt; 11g), the IC50 in assay [1] (read-out: IC50) is 3.7 µM.
On to `NC(=O)C[S+]([O-])C(c1ccccc1)c1ccccc1` (stereo unspecified) [MODAFINIL], for which the IC50 in assay [2] (read-out: IC50) was 284 µM.
With `COc1cc(C)nc(C[S+]([O-])C(c2ccccc2)c2ccccc2)n1` (stereo unspecified), the half-inhibitory concentration (IC50) in assay [2] (read-out: IC50) was 228 µM; in assay [3] (hek293), “Not Active”; in assay [1] (read-out: IC50), 90.5 µM.
For `[O-][S@@+](Cc1cccs1)[C@@H](c1ccccc1)c1ccc(Br)cc1`, the IC50 result was “Not Active” in assay [2] (hek293), “Not Active” in assay [3] (hek293) and 4.1 µM in assay [1] (read-out: IC50).
For `Cc1nc(O)cc(C[S+]([O-])C(c2ccccc2)c2ccccc2)n1` (stereo unspecified), in assay [4], the inhibition entry was “Active”. In addition, the IC50 result in assay [2] (hek293) was “Not Active”; in assay [3] (hek293), “Not Active”; in assay [1] (read-out: IC50), 3.1 µM.
Consider `[O-][S+](Cc1cccs1)C(c1ccc(F)cc1)c1ccc(F)cc1` (stereo unspecified), for which the results for the concentration for half-maximal inhibition (IC50) in assay [2] (read-out: IC50), in assay [3] (read-out: IC50) and in assay [1] (read-out: IC50) were 113 µM, 120 µM and 4 µM, respectively.
`Cc1cc(O)nc(C[S+]([O-])C(c2ccccc2)c2ccccc2)n1` (stereo unspecified): the IC50 entry in assay [2] (hek293) was “Not Active”; in assay [3] (hek293), “Not Active”; in assay [1] (read-out: IC50) it was 109 µM.
As for `[O-][S+](Cc1nc(O)cc(C(F)(F)F)n1)C(c1ccccc1)c1ccccc1` (stereo unspecified), the results for the IC50 result in assay [2] (hek293), in assay [3] (hek293) and in assay [1] (read-out: IC50) were “Not Active”, “Not Active” and 40.4 µM, respectively.
Take `[O-][S+](Cc1sccc1Cl)C(c1ccccc1)c1ccccc1` (stereo unspecified): the IC50 in assay [2] (read-out: IC50) was 188 µM; in assay [3] (hek293), “Not Active”; in assay [1] (read-out: IC50), 4.9 µM.
In the same order, the values of `Cc1cc(C[S+]([O-])C(c2ccccc2)c2ccccc2)nc(C)n1` (stereo unspecified) are 768 µM, “Not Active” and 82.6 µM.
On to `Cc1cnc(C[S+]([O-])C(c2ccccc2)c2ccccc2)nc1` (stereo unspecified), for which the IC50 result is “Not Active” in assay [2] (hek293), “Not Active” in assay [3] (hek293) and 156 µM in assay [1] (read-out: IC50).
Turning to `[O-][S+](Cc1ccsc1)C(c1ccccc1)c1ccccc1` (stereo unspecified), the results for the IC50 in assay [2] (read-out: IC50), in assay [3] (hek293) and in assay [1] (read-out: IC50) were 57.6 µM, “Not Active” and 3 µM, respectively.
Regarding `[O-][S+](Cc1ccncc1)C(c1ccccc1)c1ccccc1` (stereo unspecified), the IC50 entry is “Not Active” in assay [2] (hek293), “Not Active” in assay [3] (hek293) and 63.5 µM in assay [1] (read-out: IC50).
Regarding `Cc1nnc(C[S+]([O-])C(c2ccccc2)c2ccccc2)s1` (stereo unspecified), the half-inhibitory concentration (IC50) entry in assay [2] (hek293), in assay [3] (hek293) and in assay [1] (hek293) was “Not Active” each time.
Regarding `COC1NN=C(C[S+]([O-])C(c2ccccc2)c2ccccc2)S1` (stereo unspecified), the IC50 was 146 µM in assay [2] (read-out: IC50), “Not Active” in assay [3] (hek293) and 108 µM in assay [1] (read-out: IC50).
With `[O-][S+](Cc1cccs1)C(c1ccccc1)c1ccc(Br)cc1` (stereo in doubt; 11c), the IC50 result was “Not Active” in assay [2] (hek293), “Not Active” in assay [3] (hek293) and 4.2 µM in assay [1] (read-out: IC50).
